pIC50: −log10 of the molar value.
Columns and labels:
[1] = Selectivity index, ratio of IC50 for rat L6 cells to IC50 for erythrocytic stage of Plasmodium falciparum NF54; format: toxicity; conditions: read-out: Ratio IC50
Outline: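 Ratio of the L6 cytotoxicity IC50 to the IC50 against P. falciparum NF54.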

[2] = system: HCT-116; assay: Cytotoxicity against human HCT116 cells assessed as growth inhibition after 72 hrs by MTT assay; format: cell-based; conditions: HCT-116, 72 h
Outline: (§1)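 Cells cultured in DMEM or RPMI-1640 with 10% FBS, 2 mM L-glutamine and antibiotics at 37 °C, 5% CO2. Seeded at 2×10^4–4×10^4 cells/well and attached for 24 h before five serial 10-fold compound dilutions, final DMSO <0.2%. MTT at 72 h. IC50 interpolated between the two concentrations flanking 50% growth inhibition; single experiment.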

[3] = system: K562; assay: Cytotoxicity against human K562 cells assessed as growth inhibition after 72 hrs by MTT assay; format: cell-based; conditions: K562, 72 h
[4] = system: NCI-H460; assay: Cytotoxicity against human NCI-H460 cells assessed as growth inhibition after 72 hrs by MTT assay; format: cell-based; conditions: NCI-H460, 72 h
Outline: (§2)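 Monolayers grown in DMEM or RPMI-1640 with 10% FBS, 2 mM L-glutamine and penicillin/streptomycin at 37 °C, 5% CO2. Seeded at 2×10^4–4×10^4 cells/well and attached for 24 h. Five serial 10-fold dilutions added, final DMSO <0.2%. MTT read-out at 72 h; percentage growth calculated. IC50 by linear interpolation between concentrations bracketing 50% growth; at least two biological replicates.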

[5] = system: Plasmodium falciparum; assay: Antiplasmodial activity against erythrocytic stage of Plasmodium falciparum NF54 assessed as reduction in [3H]hypoxanthine incorporation after 48 hrs by liquid scintillation counting method; format: functional, organism-based
Outline: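 Asexual blood-stage NF54 grown in hypoxanthine-free RPMI 1640 with HEPES, NaHCO3, neomycin and Albumax, using washed human A+ erythrocytes at 2.5% hematocrit and 0.3% parasitemia. Compounds were made as 10 mg/ml DMSO stocks and run as eleven 3-fold dilutions, 100 to 0.002 µg/ml. Incubation at 37 °C in 4% CO2, 3% O2, 93% N2. After 48 h, 0.5 µCi 3H-hypoxanthine was added for a further 24 h, then harvested and scintillation counted. IC50 by linear interpolation of sigmoidal curves; averages of 2–3 independent experiments.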

[6] = system: NCI-H460; assay: Cytotoxicity against human NCI-H460 cells assessed as growth inhibition at 10 uM cotreated with G6PD inhibitor 6-AN after 72 hrs by MTT assay; format: cell-based; conditions: nci-h460, 72 h
Outline: (§3)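 Adherent cells seeded at 2×10^4–4×10^4 cells/well and left 24 h, then treated with compound alone or together with 6-aminonicotinamide (always 10 µM, used to mimic G6PD deficiency). Final DMSO <0.2%. Growth measured by MTT after 72 h and expressed as percentage growth relative to untreated cells.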

[7] = system: A2780; assay: Cytotoxicity against human A2780 cells assessed as growth inhibition after 72 hrs by MTT assay; format: cell-based; conditions: A2780, 72 h; outline: as §2
[8] = system: MCF7; assay: Cytotoxicity against human MCF7 cells assessed as growth inhibition at 10 uM cotreated with G6PD inhibitor 6-AN after 72 hrs by MTT assay; format: cell-based; conditions: mcf7, 72 h; outline: as §3
[9] = system: MCF7; assay: Cytotoxicity against human MCF7 cells assessed as growth inhibition after 72 hrs by MTT assay; format: cell-based; conditions: MCF7, 72 h; outline: as §2
[10] = system: SW-620; assay: Cytotoxicity against human SW620 cells assessed as growth inhibition after 72 hrs by MTT assay; format: cell-based; conditions: SW-620, 72 h; outline: as §2
[11] = system: HL-60; assay: Cytotoxicity against human HL60 cells assessed as growth inhibition after 72 hrs by MTT assay; format: cell-based; conditions: HL-60, 72 h
[12] = system: L6; assay: Cytotoxicity against rat L6 cells assessed as reduction in cell viability after 70 hrs by Alamar blue assay; format: cell-based; conditions: L6, 70 h
Outline: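 L6 rat skeletal myoblasts were plated at 4000 cells/well in RPMI 1640 with L-glutamine and 10% FBS. Eleven 3-fold drug dilutions, 100 to 0.002 µg/ml. After 70 h, Alamar Blue was added for 2 h and fluorescence read (ex 536 nm, em 588 nm). IC50 by linear interpolation from sigmoid dose-inhibition curves.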

[13] = system: CAPAN-1; assay: Cytotoxicity against human Capan1 cells assessed as growth inhibition after 72 hrs by MTT assay; format: cell-based; conditions: CAPAN-1, 72 h; outline: as §1
[14] = Cytotoxicity against human MCF7 cells assessed as cell growth at 10 uM after 72 hrs by MTT assay relative to control; format: cell-based; conditions: read-out: Activity; outline: as §3
[15] = Safety index, ratio of compound IC50 to primaquine IC50 for rat L6 cells; format: ADME, cell-based; conditions: read-out: Ratio IC50
[16] = Cytotoxicity against human MCF7 cells assessed as cell growth at 10 uM cotreated with G6PD inhibitor 6-AN after 72 hrs by MTT assay relative to control; format: cell-based; outline: as §3

COc1cc(NC(C)CCCNC(=O)NC(C(=O)NC(c2ccccc2)c2ccc(Cl)cc2)c2ccccc2)c2ncccc2c1 (stereo unspecified)
selectivity ratio [1]: > 53.3 | pIC50 [2]: < 4.00 | pIC50 [3]: < 4.00 | pIC50 [4]: < 4.00 | pIC50 [5]: 5.52 | growth inhibition (GI) [6]: Non-Toxic | pIC50 [7]: < 4.00 | growth inhibition (GI) [8]: Non-Toxic | pIC50 [9]: < 4.00 | pIC50 [10]: < 4.00 | pIC50 [11]: < 4.00 | pIC50 [12]: < 3.80 | pIC50 [13]: < 4.00

COc1ccc(C(=NNC(=O)NNC(=O)NCCCC(C)Nc2cc(OC)cc3cccnc23)c2ccc(OC)cc2)cc1 (stereo unspecified)
selectivity ratio [1]: 61.9 | pIC50 [4]: 5.30 | pIC50 [5]: 5.66 to 5.72 | growth inhibition (GI) [6]: Toxic | pIC50 [7]: 7.22 | growth inhibition (GI) [8]: Toxic | pIC50 [9]: 6.00 to 6.05 | pIC50 [12]: 3.87

COc1cc(NC(C)CCCNC(=O)NC(CC(C)C)C(=O)NC(c2ccccc2)c2ccccc2)c2ncccc2c1 (stereo unspecified)
selectivity ratio [1]: > 50 | pIC50 [2]: < 4.00 | pIC50 [3]: < 4.00 | pIC50 [4]: < 4.00 | pIC50 [5]: 5.47 | growth inhibition (GI) [6]: Non-Toxic | pIC50 [7]: 4.44 | growth inhibition (GI) [8]: Non-Toxic | pIC50 [9]: < 4.00 | pIC50 [10]: < 4.00 | pIC50 [11]: < 4.00 | pIC50 [12]: < 3.77 | pIC50 [13]: < 4.00

COc1cc(NC(C)CCCNC(=O)NNC(=O)NCCNC(c2ccccc2)(c2ccccc2)c2ccccc2)c2ncccc2c1 (stereo unspecified)
selectivity ratio [1]: > 83.3 | pIC50 [4]: 5.52 | pIC50 [5]: 5.92 | growth inhibition (GI) [6]: Toxic | pIC50 [7]: 6.00 | growth inhibition (GI) [8]: Toxic | pIC50 [9]: 5.52 | pIC50 [12]: < 4.00

COc1cc(NC(C)CCCNC(=O)NC(C(=O)N(C)C(c2ccccc2)c2ccccc2)c2ccccc2)c2ncccc2c1 (stereo unspecified)
selectivity ratio [1]: > 21.5 | pIC50 [2]: < 4.00 | pIC50 [3]: < 4.00 | pIC50 [4]: 4.19 | pIC50 [5]: 5.19 | pIC50 [9]: < 4.00 | pIC50 [10]: < 4.00 | pIC50 [11]: < 4.00 | pIC50 [12]: < 3.85 | pIC50 [13]: < 4.00

COc1cc(NC(C)CCCN)c2ncccc2c1 (stereo unspecified) [PRIMAQUINE PHOSPHATE]
selectivity ratio [1]: 39.7 | pIC50 [2]: 4.35 | pIC50 [3]: 4.92 | pIC50 [4]: 5.00 | pIC50 [5]: 5.82 | viability at 72 h, 10 µM [14]: 25% | pIC50 [7]: 5.30 | pIC50 [9]: 5.30 | pIC50 [10]: 4.85 | pIC50 [11]: 4.94 | pIC50 [12]: 4.23 | pIC50 [13]: 4.85

COc1cc(NC(C)CCCNC(=O)NC(C(=O)NC(c2ccccc2)c2ccc(Cl)cc2)c2ccc(Cl)cc2)c2ncccc2c1 (stereo unspecified)
selectivity ratio [1]: > 83.3 | pIC50 [2]: < 4.00 | pIC50 [3]: < 4.00 | selectivity ratio [15]: 2.5 | pIC50 [4]: < 4.00 | pIC50 [5]: 5.74 | viability at 72 h, 10 µM [16]: 76% | viability at 72 h, 10 µM [14]: 93% | growth inhibition (GI) [6]: Non-Toxic | pIC50 [7]: 4.85 | pIC50 [9]: < 4.00 | pIC50 [10]: < 4.00 | pIC50 [11]: < 4.00 | pIC50 [12]: < 3.82 | pIC50 [13]: < 4.00

COc1ccc(C(=NNC(=O)NCCCC(C)Nc2cc(OC)cc3cccnc23)c2ccc(OC)cc2)cc1 (stereo unspecified)
selectivity ratio [1]: 78.3 | pIC50 [4]: < 4.00 | pIC50 [5]: 5.62 to 5.64 | growth inhibition (GI) [6]: Toxic | pIC50 [7]: 6.00 | growth inhibition (GI) [8]: Toxic | pIC50 [9]: 5.52 to 5.55 | pIC50 [12]: < 3.74

COc1cc(NC(C)CCCNC(=O)NC(C(=O)NC(c2ccccc2)c2ccccc2)c2ccc(Cl)cc2)c2ncccc2c1 (stereo unspecified)
selectivity ratio [1]: > 114 | pIC50 [2]: < 4.00 | pIC50 [3]: < 4.00 | selectivity ratio [15]: 2.7 | pIC50 [4]: < 4.00 | pIC50 [5]: 5.85 | viability at 72 h, 10 µM [16]: 65% | viability at 72 h, 10 µM [14]: 80% | pIC50 [7]: < 4.00 | pIC50 [9]: < 4.00 | pIC50 [10]: 5.22 | pIC50 [11]: < 4.00 | pIC50 [12]: < 3.80 | pIC50 [13]: < 4.00
